Laboratory results from ChEMBL document CHEMBL4513216, “Probing the Open Global Health Chemical Diversity Library for Multistage-Active Starting Points for Next-Generation Antimalarials” (ACS Infect Dis, 2020).

Assay: Toxicity liver stage against HepG2, at 10uM
Format: cell-based
Parameters: test concentration 10 uM, cell line HepG2-A16-CD81EGFP
Settings: human, HepG2-A16-CD81EGFP cells; read-out: INHIBITION
Summary of the method: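 Uninfected HepG2-A16-CD81EGFP cells, 3 × 10^3 per well, 1536-well, plated on prespotted compound at 10 μM final, parasite-free screening media added to match infected plates; puromycin 10 μM positive, DMSO 0.5% negative; run in parallel with 48 h PbLuc assay at 37 °C, 5% CO2; viability by CellTiter-Glo luminescence, normalized to controls.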

| Structure (SMILES) | cytotoxicity at 10 µM |
| --- | --- |
| CN1C[C@@H](F)[C@@H](OCc2nc3ccccc3[nH]2)C1 | 5.34% |
| CO[C@H]1C(=O)N(C)C2(CCNCC2)[C@@H]1C(=O)Nc1ccccc1 | 6.17% |
| Cc1nc(N2CCN(C(=O)c3cccs3)CC2)cc(-n2cccc2)n1 | 1.01% |
| CC(C)(C)c1cc(=O)n2c(n1)SCC(C(=O)NCc1ccccn1)C2 (stereo unspecified) | -6.88% |
| c1cn2c(n1)CNCC(COCC1CC1)C2 (stereo unspecified) | 17.4% |
| CN1CCN(C(=O)C[C@@H]2COC[C@H]3CN(c4ccncn4)C[C@@H]23)CC1 | -134% |
| O=C(CC1CC1)N[C@@H]1CN(Cc2nccs2)C[C@@H]2CCCO[C@@H]21 | 8.85% |
| O=C(c1cccc(F)c1)N1C[C@H]2CCCC(OCc3cccnc3)[C@H]2C1 (stereo partly specified) | 8.21% |
| CCOCC1CN(Cc2ccc3c(c2)OCO3)Cc2nccn2C1 (stereo unspecified) | -126% |
| COC(=O)CC1CCN(C(=O)c2ccc(C)cc2)CC1 | 4.99% |
| Cc1noc([C@H]2COC[C@H]3CN(C(=O)Cc4ccc(F)cc4)C[C@H]32)n1 | -21.1% |
| CCCN1C(=O)c2ccccc2C1OC (stereo unspecified) | -10.1% |
| CC(C)C(NC(=O)C1CCCC1)c1cc(O)nc(-c2cccnc2)n1 (stereo unspecified) | 9.82% |
| CS(=O)(=O)N1CCC(c2cnc(-c3cn[nH]c3)cn2)CC1 | 3.64% |
| COc1ccc2c(c1)CC(C1CCOCC1)N(C(=O)c1ccnn1C)C2 (stereo unspecified) | -0.516% |
| COc1ccc(Br)cc1SCCS(C)(=O)=O | 2.71% |
| CN(C)CCN(CC1CCCO1)C(=O)Cc1cn2ccccc2n1 (stereo unspecified) | -2.96% |
| Cc1ccc(C(O)CN(C)Cc2cnn(C)c2)cc1C (stereo unspecified) | -5.37% |
| O=C(NCc1ccon1)Nc1cc(F)ccc1N1CCCCC1 | 12.7% |
| CS(=O)(=O)NC1CC(=O)N(c2ccccc2Cl)C1 (stereo unspecified) | -0.585% |
| N#Cc1ccc(F)c(CN2CCCC2Cn2cncn2)c1 (stereo unspecified) | 8.21% |
| Cc1nc(CNCc2ccc(N3CCN(C)CC3)nc2)cs1 | -5.33% |
| OCCN1CCC(CNCCOCC(F)(F)F)CC1 | -0.903% |

| Structure (SMILES) | cytotoxicity at 10 µM |
| --- | --- |
| CNC(=O)NC(=O)C(C)N1CCN(C2CCCC2)CC1 (stereo unspecified) | -14% |
| CC(C)c1ccc(O)c(C(=O)NCc2nncn2C)c1 | -3% |
| C=C(C)CN(CC)C(=O)Nc1ccccc1CN(C)C(C)=O | -9.6% |
| CN(CC(=O)N(C)C1CC1)C1CCN(c2ccc(Cl)cc2)CC1 | 0.153% |
| Cc1cccc(C(=O)NC(C(=O)NCc2ccc(O)nc2)C(C)C)c1 (stereo unspecified) | -7.81% |
| Cc1cc(CN2CCN(C(=O)C3(C#N)CCCC3)CC2)on1 | -14.9% |
| Cc1cc(NC(=O)NC(C)(C)c2nc(C)c(C)s2)no1 | -1.95% |
| CCOC(=O)c1nnc2ccccc2c1N1CCOC(C)(C)C1 | 13.8% |
| CSc1ccc(C(CC(=O)O)NC(=O)c2cc(C)on2)cc1 (stereo unspecified) | -12.1% |
| COc1cc(NC(=O)NC2CCOCC2)ccc1N1CCOC1=O | -4.59% |
| CS(=O)(=O)N1CCCCCC1C1CCN(Cc2nc(C3CC3)no2)CC1 (stereo unspecified) | -4.09% |
| Cc1cc(C2CCCN2C(=O)NCc2cccnc2OC(C)C)on1 (stereo unspecified) | -9.63% |
| Cc1noc(C)c1CNC(=O)NCCOc1ccc(F)cc1F | 0.409% |
| CNC(=O)CN1CCC(NC(=O)Cn2cc(C)c3ccccc32)CC1 | -4.65% |
| COc1ccc(CNC(=O)Nc2ccc(=O)n(C)c2)cc1 | 1.92% |
| Cc1ccc(F)c2c1CCCN2C(=O)c1cn(CC(=O)N(C)C)nn1 | -0.367% |
| Cc1cc(NCC(=O)N(C)C(C)c2cccs2)c(C(N)=O)cc1F (stereo unspecified) | -0.99% |
| COCCn1cc(NC(=O)NC(C)CCc2ccccc2)ccc1=O (stereo unspecified) | 3.4% |
| Cc1cc(N2CCC(N(C)Cc3cc(=O)c(O)co3)CC2)nc(C)n1 | 2.34% |
| Cc1noc(CNc2ccccc2C(=O)N2CCCC(O)C2)n1 (stereo unspecified) | -3.13% |
| CC(C)(C)Cc1noc2ncc(C(=O)N3CCC3)cc12 | 7.28% |
| Cc1cc(F)c(S(=O)(=O)NCc2ccnc(N(C)C)n2)cc1F | -156% |
| CCN(Cc1nc(C2CC2)no1)Cc1ccc(C#N)cc1F | 3.82% |

| Structure (SMILES) | cytotoxicity at 10 µM |
| --- | --- |
| CN(Cc1nnc(C2CC2)n1C)S(=O)(=O)Cc1ccccc1F | 16.8% |
| Cc1ccc(C(=O)N2CC(C(N)=O)O[C@H](C)C2)c(C)c1 (stereo partly specified) | -0.29% |
| Cc1cc(F)ccc1N1CCCC(NC(=O)CCc2ccncc2)C1 (stereo unspecified) | 8.72% |
| COC(=O)[C@H]1CCCCN1C(=O)c1cccc(-n2cccn2)c1 | -8.29% |
| CN(CCn1nc2ccccn2c1=O)CC(=O)NC1CC1 | 3.2% |
| Cc1noc(C(C)N2CCN(CC(=O)N3CCOCC3)CC2)n1 (stereo unspecified) | -8.41% |
| O=C(c1ccc(-c2ccoc2)nc1)N1CCCN(C2CCCCC2)CC1 | 7.69% |
| CSc1ncccc1C(=O)N(C)CCc1scnc1C | 4.23% |
| COc1ccc2c(c1)OCC(Cc1cnccc1N)C2 (stereo unspecified) | 4.28% |
| O=C(CCN1CCCC1c1ccccn1)N1CCc2ccccc2C1 (stereo unspecified) | 2.87% |
| CCCN1CC2(CCN(c3ncc(F)cn3)CC2)CC1C(=O)O (stereo unspecified) | -1.71% |
| CCOCCNC(=O)c1cc(COc2cncc(Cl)c2)on1 | 7.62% |
| CCOc1ccccc1N1CCN(CC2(O)CCCNC2)CC1 (stereo unspecified) | -2.36% |
| O=C(NCCC1CN(Cc2cccnc2)CCO1)c1ccsc1 (stereo unspecified) | -8.03% |
| CN(Cc1cnn(C)c1)C(=O)C1COc2ccccc2C1 (stereo unspecified) | 0.583% |
| Cc1ccccc1CN(CCN(C)C)Cc1ccc(O)c(C(=O)O)c1 | 0.935% |
| CC(C)N(C)S(=O)(=O)c1ccc2c(c1)CCN(C(=O)c1cnccn1)C2 | -6.17% |
| c1[nH]c(CC2CCCC2)nc1CN1CCCC2(CCOC2)C1 (stereo unspecified) | -9.12% |
| Cc1ccc(-c2n[nH]cc2CN(Cc2nccn2C)C(C)C)cc1C | 2.57% |
| CC(C)Cc1cc(CNC(=O)C2CCCN(C(=O)N(C)C)C2)no1 (stereo unspecified) | 2.31% |
| Cc1ccc(OC2CCN(C(=O)C(C)Cn3cccn3)CC2)cc1 (stereo unspecified) | -2.09% |
| O=C(NCCc1c[nH]cn1)C1CCCN(Cc2ccco2)C1 (stereo unspecified) | -0.123% |
| Cc1ccc(CN(CCCO)Cc2nc3ccccc3[nH]2)s1 | 7.18% |

| Structure (SMILES) | cytotoxicity at 10 µM |
| --- | --- |
| O=C(c1ccc2cccc(F)c2n1)N1CCN(CCn2cccc2)CC1 | 13.5% |
| Cc1cnccc1-n1nc(C(C)C)nc1CS(C)(=O)=O | 0.999% |
| COc1ccc(CN2CCC(O)(CN3CCCCC3)C2)c(C)c1 (stereo unspecified) | 7.5% |
| COC(C)(C)CC(C)NCc1cc(-c2ccco2)on1 (stereo unspecified) | 1.81% |
| CCc1cc(N2CCC(NC3CCOCC3)CC2)nc(N(C)C)n1 | -14.5% |
| CC1CCN(Cc2cnc(S(=O)(=O)CC3CC3)n2CC2CCCO2)CC1 (stereo unspecified) | 6.17% |
| COc1c(C2CCCN2C(=O)c2cnc[nH]2)c(C)nn1C (stereo unspecified) | -1.68% |
| N#Cc1cccc(CNCCNC(=O)Cc2cccc(F)c2)c1 | 3.7% |
| O=C(CN1C=Nc2ccccc2S1(=O)=O)NCC1CC1 | -10.2% |
| Cc1nccc(-c2cccc(NCC(=O)NCC(=O)N3CCCC3)c2)n1 | -9.18% |
| O=C(CCOc1ccccc1F)N1CCCC1Cn1cccn1 (stereo unspecified) | -3.71% |
| O=C(Nc1ccc(CCN2CCC(O)CC2)cc1)C1CCCCC1 | -17.7% |
| Cc1ncc2c(n1)CN(Cc1nc(-c3cccs3)no1)CC2 | -9.8% |
| Cc1ccc(NC2CCN(C(=O)c3ccoc3C)CC2)nn1 | -12.7% |
| CC(=O)N1CCN(C(=O)CCCc2nnc(-c3ccccc3)o2)CC1 | -12.5% |
| Cc1ccc(-c2nc(CN3CCc4cnc(C)nc4C3)no2)cc1 | -5.12% |
| O=C(NCCNc1cnccn1)N1CCN(c2nccs2)CC1 | -0.84% |
| Cc1nc(C)n(CC2CCCN(CCOc3ccccc3C#N)C2)n1 (stereo unspecified) | 4.61% |
| CN(C)Cc1cccc(C(=O)N2CCCC(n3cncn3)C2)c1 (stereo unspecified) | -5.87% |
| Cc1csc(N2CCN(C(=O)Cc3cccs3)CC2)n1 | -23.3% |
| Cc1ccccc1OCCC(=O)NC(C)c1nnc2n1CCCCC2 (stereo unspecified) | -12.3% |
| Cc1nn(C)c(C)c1NC(=O)CN1CCCC1c1c(C)nn(C)c1C (stereo unspecified) | -6.44% |
| CCc1nc(C(=O)N2CCN(C)CC2C)nn1-c1ccccc1Cl (stereo unspecified) | -2.38% |

| Structure (SMILES) | cytotoxicity at 10 µM |
| --- | --- |
| CC(NC(=O)CSCC#N)c1cccc(NC(=O)c2ccccc2)c1 (stereo unspecified) | -1.79% |
| CCc1nc2n(n1)CC(NCc1noc(-c3ccccc3)n1)CC2 (stereo unspecified) | -10.6% |
| c1nc2n(n1)CC(NCc1nc(-c3ccsc3)no1)CC2 (stereo unspecified) | -8.13% |
| O=C(c1nc(=O)[nH][nH]1)N1CCCC(c2cc(C(F)(F)F)[nH]n2)C1 (stereo unspecified) | -12.3% |
| Cc1cc(C)cc(C2(C(=O)N3CCCC(n4cncn4)C3)CC2)c1 (stereo unspecified) | -3% |
| Cc1ccc(-c2cc(CN3CCCC(Cn4cncn4)C3)on2)cc1 (stereo unspecified) | -11.8% |
| O=C(C1CC=CC1)N1CCC2(CC1)CNCCO2 | 1.46% |
| COC[C@@H]1CC[C@H]2[C@H](CCN2C(=O)c2ccncc2F)O1 | -8.82% |
| Fc1cccnc1O[C@H]1CN(Cc2ccoc2)[C@@H]2CCCO[C@H]12 | -0.908% |
| Cc1ccc(CN2CC[C@H]3[C@H]2CC(=O)N3c2ccsc2)o1 | 1.12% |
| CC(C)N1CCc2ncn(C)c2C1C(=O)N1CCOCC1 (stereo unspecified) | 10.9% |
| O=C(NC1CC1)N1CC[C@H](OCC2CC2)[C@@H]1Cc1cccnc1 | 1.36% |
| CCOCC1CN(CC2CC2)Cc2nn(CC3CC3)cc21 (stereo unspecified) | 0.748% |
| Cc1cccc(CN2CCN3C[C@H](Oc4cccnc4)C[C@H]3C2)n1 | 6.61% |
| NC(CNS(=O)(=O)Cc1cccc2cccnc12)c1ccccc1 (stereo unspecified) | -5.39% |
| CCN(CC)CCN1CCO[C@H]2[C@@H](OCc3ccncc3)CC[C@@H]21 | -4.65% |
| NC1CCN(C(=O)c2c(F)cccc2Br)CC1 | 11.4% |
| O=c1[nH]c2cn(-c3cccc(F)c3)c(=O)n2n1Cc1ccc(Cl)cc1 | 8.53% |
| Cn1[nH]c(C2CCCN(C(=O)CO)C2)cc1=O (stereo unspecified) | 2.01% |
